CFTR F508del cor: F508del CFTR correction, initial screen, CFBE line, single point; CFBE cells, YFP halide quenching; stimulated with forskolin plus potentiator P3; % fluorescence drop versus neutral controls; activity (quench increase), % at 7.58 µM; 350,000 compounds, 0.36% hits; AID 720511, 2013;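 active means mean added fluorescence quench of at least 8% versus neutral control, with both replicates also reaching 8%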;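 further: cells transiently co-express mutant CFTR-F508del with the halide-sensitive YFP; corrector assay measuring rescue of mutant channel to the surface after 24 h compound exposure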
FGF22 binding-1: binders of human FGF22 protein, primary screen, FGF22 synaptogenesis inhibitor project, biophysical, thermal shift, single point; recombinant FGF22 thermal shift, SYPRO orange fluorescence; percent of sucrose octasulfate shift, DMSO zero; activity (Tm shift, normalised), % at 9.99 µM; 340,000 compounds, 1.5% hits;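 active means mean Tm shift, scaled 0 neutral to 100 positive control, at about 1.3% or above, every replicate too, limit read from the data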
S100A4 inh HTS: inhibitors of S100A4-myosin IIA peptide binding, primary screen, biochemical, fluorescence polarization, TAMRA-MyoIIA peptide; Protein S100-A4 (Homo sapiens), P26447; inhibition, % at 10.7 µM; 360,000 compounds, 0.14% hits;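 active means mean inhibition of at least 70% across replicates, with every replicate also reaching that level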
Target sequence (P26447 whole entry, looked up): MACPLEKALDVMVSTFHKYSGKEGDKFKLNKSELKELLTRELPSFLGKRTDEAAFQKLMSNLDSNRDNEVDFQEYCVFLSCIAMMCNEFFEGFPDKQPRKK
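Test system – S100A4 monomer (human) · Compound – single-point compound testing · Schedule – 5 min incubation before reading · Probe or stimulus – TAMRA-labelled myosin IIA heavy-chain peptide probe, 5 nM · Benchmarks – neutral control DMSO, positive control TFP · Medium – Calcium-containing HEPES buffer, pH 7.2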
dFosB activator: activators of delta FosB homodimer, primary screen, biochemical, fluorescence polarization, TAMRA-CDK5 oligo, single point; Protein FosB (Mus musculus), P13346; purified delta FosB; percent of positive-control signal above neutral wells; activation, % at 25 µM; 340,000 compounds, 0.99% hits; AID 493131, 2011;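 active means mean activation above about 17%, with every replicate also reaching it, limit read from the data, passing the limit was not always enough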
Target sequence (P13346 whole entry, looked up): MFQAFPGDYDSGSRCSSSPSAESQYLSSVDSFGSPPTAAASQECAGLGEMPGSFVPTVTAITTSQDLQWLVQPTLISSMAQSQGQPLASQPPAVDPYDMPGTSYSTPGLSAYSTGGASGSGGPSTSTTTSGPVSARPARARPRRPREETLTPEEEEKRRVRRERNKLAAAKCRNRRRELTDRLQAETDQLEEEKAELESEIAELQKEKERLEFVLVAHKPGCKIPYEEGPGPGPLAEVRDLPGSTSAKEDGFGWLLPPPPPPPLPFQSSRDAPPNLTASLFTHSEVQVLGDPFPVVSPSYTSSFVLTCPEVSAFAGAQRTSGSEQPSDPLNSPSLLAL
FGF22 binding-2: binders of human FGF22 protein, dose response, FGF22 synaptogenesis inhibitor project, biophysical, thermal shift, cherry-pick retest; shares compounds with FGF22 binding-1; recombinant FGF22 thermal shift, SYPRO orange fluorescence; thermal shift activity, °C (ΔTm) at 38 µM; 1,000 compounds, 2% hits;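 active means fitted rise in melting shift crosses a set limit at or below the top valid dose tested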
SYPRO no-protein: compound-only thermal shift signal without protein, dose response, artefact control for FGF22 binder project, biochemical, cherry-picked samples, RT-PCR instrument; shares compounds with FGF22 binding-1; compound-only SYPRO orange thermal shift counter-screen, no protein; AC50, µM (series often up to 38 µM); 1,000 compounds, 2% hits;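 active means rising signal whose fitted curve reaches the 0.54 level within the top valid dose, showing a melting point, actives reach about 13 µM in these data; inactive means the rest, including activity in the opposite direction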; further: value is where the raw curve crosses a fixed level and not half-maximal
An asterisk follows results filed as active; i = inactive; ? = inconclusive; . = not tested or not shown; [ ] = dose if it differs, or a comment. Shown are actives, neighbours in structure and some others; about 2.2% of the full set was active somewhere.

SMILES	CFTR F508del cor	FGF22 binding-1	S100A4 inh HTS	dFosB activator	FGF22 binding-2	SYPRO no-protein
CN(C)CC(=O)N[C@@H]1CC[C@H](CCNC(=O)C2CCCCC2)O[C@@H]1CO	2	0	1	.	.	.
C[C@@H]1CN([C@H](C)CO)S(=O)(=O)c2ccc(C#CC3(O)CCCC3)cc2O[C@H]1CN(C)C(=O)c1ccccc1	-1	0	8	.	.	.
COCC(=O)N(C)C[C@@H]1Oc2ncc(C#C[C@@H](C)O)cc2C(=O)N([C@H](C)CO)C[C@H]1C	0	0	7	.	.	.
COc1ccc(-c2csc(NC(=O)CN3C(=O)C4CCCCC4C3=O)n2)c(OC)c1 (configuration not stated)	3	1.6*	-1	-5	-1.6	10µM*
COc1cccc(C2=CC(=O)C[C@H](c3ccc4c(c3)OCO4)C2)c1	.	.	.	-3	.	.
O=C(CSc1nc2ncc(Cl)cc2[nH]1)Nc1cccc(F)c1	0	0	-1	11	.	.
O=C(Cc1ccncc1)Nc1ccc2c(c1)[C@H]1C[C@@H](CC(=O)NC3CCCC3)O[C@H](CO)[C@H]1O2	0	0	-4	.	.	.
C[C@@H]1CN([C@H](C)CO)C(=O)Cc2cc(NC(=O)C3CC3)ccc2O[C@H]1CN(C)S(=O)(=O)c1cn(C)cn1	1	1.3*	6	.	0.11	i
C[C@@H]1CN([C@H](C)CO)C(=O)c2cc(C#C[C@@H](C)O)cnc2O[C@H]1CN(C)Cc1ccccn1	1	0	?	.	.	.
Cc1ccc(NC(=O)c2nc[nH]c2C(=O)Nc2ccccc2F)cc1	3	41	-2	.	.	.
O=C1N(Cc2ccccc2)Cc2ccccc2[C@@H]2OC(c3ccc(OCCCO)cc3)=N[C@]12Cc1ccccc1	-2	0	-8	.	.	.
COc1ccc(Nc2nnc(-c3ccncc3)s2)cc1Cl	-1	1.5*	-2	1	0.061	i
N#C/C(=C\c1ccc(N2CCOCC2)c([N+](=O)[O-])c1)c1nc2ccccc2[nH]1	-2	1.7*	8	-3	-0.052	i
COc1ccc(S(=O)(=O)Nc2ccc3c(c2)CC(=O)N([C@@H](C)CO)C[C@@H](C)[C@@H](CN(C)Cc2ccc(Cl)c(Cl)c2)O3)cc1	2	0	-4	.	.	.
Cc1ccc(S(=O)(=O)N(C)C[C@H]2OCCCC[C@@H](C)Oc3ccc(NC(=O)Nc4ccc5c(c4)OCO5)cc3C(=O)N([C@H](C)CO)C[C@@H]2C)cc1	0	0	2	.	.	.
CCCCNC(=O)c1ccc2nc(-c3ccco3)c(-c3ccco3)nc2c1	-1	0	0	-21	.	.
O=C(C[C@H]1CC[C@H]2[C@@H](COC[C@@H](O)CN2S(=O)(=O)c2cccc(F)c2)O1)Nc1ccc(-c2ccccc2)cc1	0	3.3*	4	.	0.062	i
O=C(Nc1nnc(C(F)(F)F)s1)c1ccc(Br)s1	-4	2.0*	2	0	-0.072	i
CCN(CCn1cccn1)C(=O)CCc1nnc(Cc2c[nH]c3ccccc23)o1	0	12*	-1	0	0.23	i
O=C(Nc1nccs1)c1ccc(S(=O)(=O)NCc2cccs2)cc1	3	1.4*	-4	-6	-0.055	i
Cc1cc(NC(=O)c2ccc3c(c2)OCCO3)ccc1NC(=O)c1cc2ccccc2o1	-5	0	4	1	.	.
CCOC(=O)C1CCN(C(=O)CNC(=O)c2nn(-c3ccc(OC)cc3OC)c(=O)c3ccccc23)CC1	-4	1.6*	-5	-11	0.054	i

From PubChem BioAssay
